Published values pooled from the literature.
Protocols differ between the studies behind these lines.
Target: NUAK family SNF1-like kinase 1 (NUAK1, Homo sapiens, UniProt O60285)
Residues used in one study (O60285 1-661): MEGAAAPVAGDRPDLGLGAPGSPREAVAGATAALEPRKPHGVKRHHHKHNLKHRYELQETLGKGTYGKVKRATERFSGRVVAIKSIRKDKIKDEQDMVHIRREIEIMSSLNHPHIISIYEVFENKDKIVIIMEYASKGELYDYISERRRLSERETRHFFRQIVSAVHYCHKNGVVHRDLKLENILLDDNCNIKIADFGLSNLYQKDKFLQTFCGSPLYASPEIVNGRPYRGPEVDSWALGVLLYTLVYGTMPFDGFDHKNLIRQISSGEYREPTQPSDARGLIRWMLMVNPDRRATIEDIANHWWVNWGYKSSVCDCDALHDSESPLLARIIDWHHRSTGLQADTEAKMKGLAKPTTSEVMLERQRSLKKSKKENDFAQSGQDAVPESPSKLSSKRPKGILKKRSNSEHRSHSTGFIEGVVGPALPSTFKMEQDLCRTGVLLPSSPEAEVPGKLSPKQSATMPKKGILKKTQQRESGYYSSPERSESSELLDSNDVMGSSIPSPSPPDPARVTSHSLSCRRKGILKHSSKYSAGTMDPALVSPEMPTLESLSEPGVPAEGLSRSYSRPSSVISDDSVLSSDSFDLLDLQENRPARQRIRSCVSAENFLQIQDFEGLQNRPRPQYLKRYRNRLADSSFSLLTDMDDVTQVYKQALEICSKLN

CC(C)S(=O)(=O)c1ccc2nccc(Nc3ccc4sc(C5CCCC5)nc4c3)c2c1  activity vs control (enzyme activity, inhibitor; 1 µM): 108%
C=CC(=O)N1CCC[C@@H](n2nc(-c3ccc(Oc4ccccc4)cc3)c3c(N)ncnc32)C1  inhibition (enzyme activity, inhibitor; 1 µM): 10%
C#Cc1cc(-c2cc(Nc3nc(N[C@@H](C)c4ccc(F)cn4)ncc3Cl)n[nH]2)ccc1C=O  inhibition (enzyme activity, inhibitor; 0.2 µM): 17.1%
C1=C/COCc2cc(ccc2OCCN2CCCC2)Nc2nccc(n2)-c2cccc(c2)COC/1  remaining signal (cell-free assay; 0.1 µM): 39%
COc1ccc2[nH]c3c4[nH]c5ccc(OC)cc5c4c4c(c3c2c1)C(=O)NC4=O  remaining binding (binding; 1 µM): 25%
C=CC(=O)N1CCC([C@@H]2CCNc3c(C(N)=O)c(-c4ccc(Oc5ccccc5)cc4)nn32)CC1  inhibition (enzyme activity, inhibitor; 1 µM): 2%
C[C@H]1CC[C@H](n2c3cnccc3c3cnc(Nc4ccc5c(n4)CCN(C(=O)CO)C5)nc32)CC1  remaining signal (cell-free assay; 1 µM): 72%
CCCCC(=O)Nc1ccc(-c2ccc3ncn(CCC)c(=O)c3c2)cn1  remaining binding (binding, competition with immobilised ligand; 0.5 µM): 73%
